Key:
[1] = target: T1, Intercellular adhesion molecule 1 (Homo sapiens, UniProt P05362); assay: In vitro inhibitory potency compared to IL1-beta induced Intercellular adhesion molecule-1 in human endothelial cells (ELISA assay); format: cell-based, Endothelial cell
Summary of the method: (§1)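 Primary HUVECs seeded at 5 × 10^4 cells/mL in EBM/2% FBS with EGF, bovine brain extract and gentamicin. Compound added next day for 24 h at 37 °C, then inducer (IL-1β or PMA, level not stated) for 6 h at 37 °C. Whole-cell ELISA used mouse monoclonal anti-ICAM-1 or anti-VCAM-1, HRP donkey anti-mouse IgG and OPD, read at 490 nm. Run in triplicate.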

E-selectin [2] = target: T2, E-selectin (Homo sapiens, UniProt P16581); assay: In vitro inhibitory potency compared to IL1-beta induced Selectin E in human endothelial cells (ELISA assay); format: cell-based, Endothelial cell
T2 sequence (P16581 whole entry): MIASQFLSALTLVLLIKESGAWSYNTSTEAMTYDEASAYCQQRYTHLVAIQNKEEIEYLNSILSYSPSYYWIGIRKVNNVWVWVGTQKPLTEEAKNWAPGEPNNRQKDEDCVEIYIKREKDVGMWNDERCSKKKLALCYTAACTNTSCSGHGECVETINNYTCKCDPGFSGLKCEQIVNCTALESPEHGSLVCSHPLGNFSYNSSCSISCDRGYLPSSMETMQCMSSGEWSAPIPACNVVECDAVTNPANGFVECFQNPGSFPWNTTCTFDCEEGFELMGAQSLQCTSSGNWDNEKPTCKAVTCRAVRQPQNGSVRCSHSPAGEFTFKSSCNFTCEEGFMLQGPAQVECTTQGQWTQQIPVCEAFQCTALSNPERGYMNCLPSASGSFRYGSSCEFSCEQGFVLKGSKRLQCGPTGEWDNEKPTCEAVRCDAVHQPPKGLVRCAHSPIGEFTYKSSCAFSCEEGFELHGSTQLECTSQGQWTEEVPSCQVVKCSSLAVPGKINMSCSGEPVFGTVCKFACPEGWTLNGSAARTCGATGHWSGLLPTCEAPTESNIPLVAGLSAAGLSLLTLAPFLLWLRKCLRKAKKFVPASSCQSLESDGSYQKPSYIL
Summary of the method: (§2)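 Whole-cell ELISA on primary HUVECs plated at 5 × 10^4 cells/mL in EBM/2% FBS with growth supplements. Compound preincubated 24 h at 37 °C, then inducer added (TNFα at 5 ng/mL final, or IL-1β or PMA in its place) for 6 h at 37 °C. Mouse monoclonal anti-E-selectin, anti-ICAM-1 or anti-VCAM-1 was applied overnight at 4 °C, then HRP anti-mouse IgG. Detection with OPD, A490. Triplicate assays.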

E-selectin [3] = target: T2, E-selectin; assay: Inhibition of selectin E in human endothelial cells; format: cell-based, Endothelial cell; summary of the method: as §2
[4] = target: T1, Intercellular adhesion molecule 1; assay: In vitro inhibitory potency compared to PMA induced Intercellular adhesion molecule-1 in human endothelial cells (ELISA assay); format: cell-based, Endothelial cell; summary of the method: as §2
E-selectin [5] = target: T2, E-selectin; assay: In vitro inhibitory potency compared to TNF-alpha induced Selectin E in human endothelial cells (ELISA assay); format: cell-based, Endothelial cell; summary of the method: as §2
[6] = target: T3, E-selectin (Homo sapiens) (UniProt P16581); assay: In vitro inhibitory potency compared to PMA induced Selectin E expression in human endothelial cells (ELISA assay) at 1 uM; format: cell-based; details: Endothelial cell
T3 sequence (whole entry): T2 sequence (P16581 whole entry)
Summary of the method: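 HUVEC whole-cell ELISA with PMA substituted for TNFα as inducer. Compound preincubated 24 h at 37 °C, then 6 h induction at 37 °C. E-selectin detected with mouse monoclonal antibody and HRP anti-mouse IgG, OPD development, A490. Value given as percent inhibition at a single concentration of 1 µM.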

[7] = target: T1, Intercellular adhesion molecule 1; assay: In vitro inhibitory potency compared to TNF-alpha induced Intercellular adhesion molecule-1 in human endothelial cells (ELISA assay); format: cell-based, Endothelial cell
Summary of the method: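 Primary HUVECs seeded at 5 × 10^4 cells/mL in EBM/2% FBS with supplements. After 24 h of compound at 37 °C, TNFα was added to 5 ng/mL final for 6 h at 37 °C. Cell-surface ICAM-1 was detected with a mouse monoclonal antibody, then HRP anti-mouse IgG and OPD, with absorbance at 490 nm. Triplicate determinations.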

[8] = target: T1, Intercellular adhesion molecule 1; assay: Inhibition of intercellular adhesion molecule-1 (ICAM1) in human endothelial cells; format: cell-based, Endothelial cell; summary of the method: as §2
[9] = Toxicity in HUVEC cell lysates; format: cell-based, Lysate; details: human
Summary of the method: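 Primary HUVECs were plated at 5 × 10^4 cells/mL in EBM/2% FBS with human EGF, bovine brain extract and gentamicin. The next day, compounds were added, at up to 100 µM. TNFα was then added as in the cell ELISA. About 24 h after compound addition, MTS reagent was added, cells were incubated a further 2 h at 37 °C, and absorbance was read at 490 nm.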

[10] = target: T1, Intercellular adhesion molecule 1; assay: In vitro inhibitory potency compared to TNF-alpha induced Intercellular adhesion molecule-1 expression in human endothelial cells (ELISA assay); format: cell-based, Endothelial cell
Summary of the method: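 Primary HUVECs plated at 5 × 10^4 cells/mL in EBM/2% FBS with growth supplements; next day compound added, 24 h at 37 °C, then TNFα to 5 ng/mL final, 6 h at 37 °C. Cell ELISA: mouse monoclonal anti-ICAM-1 overnight at 4 °C, HRP donkey anti-mouse IgG, OPD, absorbance 490 nm; triplicate assay.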

[11] = Inhibition of intercellular adhesion molecule-1 (ICAM1) in human endothelial cells; details: endothelial cell
[12] = target: T4, Vascular cell adhesion protein 1 (Homo sapiens) (UniProt P19320); details: Endothelial cell
T4 sequence (whole entry): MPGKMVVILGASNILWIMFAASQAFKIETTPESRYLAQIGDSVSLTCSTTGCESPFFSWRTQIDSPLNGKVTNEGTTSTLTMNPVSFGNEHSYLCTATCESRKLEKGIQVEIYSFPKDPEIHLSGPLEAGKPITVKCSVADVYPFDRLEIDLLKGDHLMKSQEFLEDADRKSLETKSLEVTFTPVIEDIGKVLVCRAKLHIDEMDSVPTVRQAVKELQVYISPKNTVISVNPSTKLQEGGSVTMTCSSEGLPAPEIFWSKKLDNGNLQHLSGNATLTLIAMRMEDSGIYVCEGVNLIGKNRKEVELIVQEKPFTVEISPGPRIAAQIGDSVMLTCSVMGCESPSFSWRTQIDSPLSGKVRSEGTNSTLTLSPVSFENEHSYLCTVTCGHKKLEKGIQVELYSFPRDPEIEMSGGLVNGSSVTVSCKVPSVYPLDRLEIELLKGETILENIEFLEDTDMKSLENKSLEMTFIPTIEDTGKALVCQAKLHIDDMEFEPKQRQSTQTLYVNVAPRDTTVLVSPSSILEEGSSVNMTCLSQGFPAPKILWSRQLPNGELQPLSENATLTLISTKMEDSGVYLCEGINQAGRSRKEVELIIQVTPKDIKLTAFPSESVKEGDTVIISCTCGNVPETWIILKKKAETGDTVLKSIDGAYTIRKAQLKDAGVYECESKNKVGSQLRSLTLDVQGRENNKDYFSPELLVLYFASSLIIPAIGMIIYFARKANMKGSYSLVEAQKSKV

[13] = Inhibition of selectin E in human endothelial cells; details: endothelial cell
E-selectin [14] = target: T2, E-selectin; assay: In vitro inhibitory potency compared to TNF-alpha induced Selectin E expression in human endothelial cells (ELISA assay); format: cell-based, Endothelial cell; summary of the method: as §2
[15] = target: T1, Intercellular adhesion molecule 1; assay: In vitro inhibitory potency compared to PMA induced Intercellular adhesion molecule-1 expression in human endothelial cells (ELISA assay); format: cell-based, Endothelial cell; summary of the method: as §1
[16] = target: T1, Intercellular adhesion molecule 1; assay: In vitro inhibitory potency compared to IL1-beta induced Intercellular adhesion molecule-1 expression in human endothelial cells (ELISA assay); format: cell-based, Endothelial cell
Summary of the method: (§3)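 Primary HUVECs plated at 5 × 10^4 cells/mL in EBM/2% FBS with growth supplements; next day compound added, 24 h at 37 °C, then IL-1β substituted for TNFα as inducer, 6 h at 37 °C. Cell ELISA: mouse monoclonal anti-ICAM-1 or anti-E-selectin (ELAM-1) overnight at 4 °C, HRP donkey anti-mouse IgG, OPD, absorbance 490 nm.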

E-selectin [17] = target: T2, E-selectin; assay: In vitro inhibitory potency compared to IL1-beta induced Selectin E expression in human endothelial cells (ELISA assay); format: cell-based, Endothelial cell; summary of the method: as §3

T1 sequence (P05362 whole entry): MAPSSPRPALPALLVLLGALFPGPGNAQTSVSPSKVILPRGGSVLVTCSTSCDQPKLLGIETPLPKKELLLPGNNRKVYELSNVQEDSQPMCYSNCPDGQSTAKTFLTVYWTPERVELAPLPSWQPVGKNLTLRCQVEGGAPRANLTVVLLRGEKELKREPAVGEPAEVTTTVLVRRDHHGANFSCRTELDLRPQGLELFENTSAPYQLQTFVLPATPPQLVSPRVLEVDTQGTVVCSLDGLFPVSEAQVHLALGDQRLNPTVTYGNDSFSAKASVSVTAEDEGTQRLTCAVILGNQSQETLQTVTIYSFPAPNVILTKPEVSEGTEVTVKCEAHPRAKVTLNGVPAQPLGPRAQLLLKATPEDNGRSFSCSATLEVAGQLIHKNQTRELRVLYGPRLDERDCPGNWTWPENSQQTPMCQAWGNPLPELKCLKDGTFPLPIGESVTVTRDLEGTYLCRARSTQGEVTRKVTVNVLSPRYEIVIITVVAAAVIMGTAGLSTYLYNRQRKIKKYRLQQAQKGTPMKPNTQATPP

Row | IC50 [1] | IC50 (E-selectin [2]) | IC50 (E-selectin [3]) | IC50 [4] | IC50 (E-selectin [5]) | inhibition [6] | IC50 [7] | IC50 [8] | IC50 [10] | IC50 [11] | Inhibition at 1uM [12] | IC50 [13] | IC50 (E-selectin [14]) | IC50 [15] | IC50 [16] | IC50 (E-selectin [17]) | Structure (SMILES) | IC50 [9]
1 | 2 nM | 5 nM | 6 nM | 5 nM | 4 nM | 46% | 5 nM | 5 nM | – | – | – | – | – | – | – | – | CNC(=O)c1cc2c(Oc3ccc(COCCOCCOC)cc3)cncc2s1 | –
2 | – | – | – | – | – | 44% | – | – | 15 nM | 25 nM | 45% | 20 nM | 15 nM | 30 nM | 10 nM | 25 nM | Cc1ccc(Sc2cncc3sc(C(N)=O)cc23)cc1 | 152000 nM

— ChEMBL document CHEMBL1134459 (J Med Chem, 2001)
